Measurements gathered from unrelated publications.
Compare with care: the assays were run in different laboratories.
Organism: Escherichia coli
Observed: microbial growth

For CC(NCCCNC(=O)c1ccc(Cl)s1)c1cc2cc(Br)ccc2[nH]1 (stereo not drawn), the MIC was 32 µg/mL (broth dilution; ATCC25922).
CC(C)Oc1c(NC(=O)c2ccc(NC(=O)[C@H](CC(N)=O)NC(=O)c3ccc(NC(=O)c4cc(=O)c(O)c[nH]4)cc3)cc2)ccc(C(=O)Nc2ccc(C(=O)O)cc2)c1O gave an MIC of greater than 64 µg/mL (DSM1116).
For NC1CCCCc2c1[nH]c1ccc(Br)cc21 (stereo not drawn), the MIC was 16 µg/mL (broth dilution; ATCC25922).
CC(C)Oc1c(NC(=O)c2ccc(NC(=O)[C@H](CC(N)=O)NC(=O)c3ccc(NC(=O)c4ccc(C#N)cc4)cc3)cc2)ccc(C(=O)O)c1O has an MIC of greater than 64 µg/mL (DSM1116).
CC1(C)S[C@@H]2[C@H](NC(=O)[C@H](N)c3ccccc3)C(=O)N2[C@H]1C(=O)O gave an MIC of 4 µg/mL (broth dilution; MG1655).
For N=C(N)c1ccc(OCc2ccc(-c3ccccc3)cc2COc2ccc(C(=N)N)cc2)cc1, the MIC was 200 µg/mL (broth dilution; ATCC25922).
For Cc1c(CN(C)C(=O)/C=C/c2cnc3c(c2)CC(CCN)C(=O)N3)oc2ccccc12.Cl (stereo not drawn), the MIC was 8 µg/mL (broth dilution; MG1655; clinical isolate).
With C=CCn1c(-c2ccc([N+](=O)[O-])cc2)nc2ccccc21 the MIC was 64 µg/mL (broth dilution; ATCC25922).
With Brc1cccc(NCc2ccc(Oc3ccccn3)cc2)c1 the MIC was greater than 50 µg/mL.
N=C(N)c1ccc(OCCCCCCCCCCCOc2ccc(C(=N)N)cc2)cc1 gave an MIC of 50 µg/mL (BW25113).
O=C(CCCCCC[P+](c1ccccc1)(c1ccccc1)c1ccccc1)Nc1cc(O)c(O)c(O)c1.[Br-] has an MIC of greater than 32 µg/mL (broth dilution; ATCC25922; 18 h).
The MIC of CNC(C)C1CCC(N)C(OC2C(N)CC(N)C(OC3OCC(C)(O)C(NC)C3O)C2O)O1 (stereo not drawn) is reported as 0.25 µg/mL (broth dilution; K12, K12; pH 7).
For Cc1ccc2nc(-c3ccco3)n(Cc3ccccc3)c2c1, the MIC was 128 µg/mL (broth dilution; ATCC25922).
For N=C(N)c1ccc(OCc2cccc(COc3ccc(C(=N)N)cc3)c2)cc1, the MIC was 200 µg/mL (broth dilution; ATCC25922).
For COc1cccc(-c2nc3ccccc3[nH]2)c1, the MIC was 256 µg/mL (broth dilution; ATCC25922).
With O=[N+]([O-])c1ccc(-c2nc3cc(Cl)ccc3[nH]2)o1 the MIC was 8 µg/mL (broth dilution; ATTC25922).
For Cc1ccc(C)n1-c1ccc(-c2nnc(-c3ccccc3[N+](=O)[O-])[nH]2)cc1, the MIC was 250 µg/mL (broth dilution; ATCC10536; 18 h).
With Cc1ccc2nc(-c3cccc([N+](=O)[O-])c3)[nH]c2c1 the MIC was 256 µg/mL (broth dilution; ATCC25922).
CNC(C)C1CCC(N)C(OC2C(N)CC(N)C(OC3OCC(C)(O)C(NC)C3O)C2O)O1 (stereo not drawn) gave an MIC of 0.5 µg/mL (broth dilution; ATCC25922).
CC(C)Oc1c(NC(=O)c2ccc(NC(=O)[C@H](CC(N)=O)NC(=O)c3ccc(NC(=O)C(C)Sc4ccc(C#N)cc4)cc3)cc2)ccc(C(=O)Nc2ccc(C(=O)O)cc2)c1O (stereo partly drawn) has an MIC of 0.25 µg/mL (DSM1116).
CCCCCCC/C=C/C(=O)N1C(=O)/C(=C(\O)c2ccccc2)C(=O)C1CC(C)C (stereo not drawn) has an MIC of greater than 200 µg/mL (K12, K12).
CC(C)Oc1c(NC(=O)c2ccc(NC(=O)[C@H](CC(N)=O)NC(=O)c3ccc(NC(=O)c4ccc([N+](=O)[O-])cc4)cc3)cc2)ccc(C(=O)Nc2ccc(C(=O)O)c(F)c2)c1O gave an MIC of 1 µg/mL (DSM1116).
N=C(N)c1ccc(OCc2ccccc2COc2ccc(C(=N)N)cc2)cc1 gave an MIC of greater than 200 µg/mL (broth dilution; BW25113).
With CC(=O)NCN1N=C(C)C(=NNn2c(-c3ccccc3)nc3ccccc3c2=O)C1=O the MIC was 59.9 µM (broth dilution; 24 h).
The MIC of COc1ccc(-c2nc3ccc(C)cc3[nH]2)cc1O is reported as 64 µg/mL (broth dilution; ATCC25922).
With N=C(N)c1cccc(OCCCCCOc2cccc(C(=N)N)c2)c1 the MIC was greater than 200 µg/mL (broth dilution; BW25113).
The MIC of C[C@H]1[C@H](NC(=O)/C(=N\OC(C)(C)C(=O)O)c2csc(N)n2)C(=O)N1S(=O)(=O)O is reported as 0.06 µg/mL (agar dilution; ATCC25).
N=C(N)c1ccc(OCCCCCOc2ccc(C(=N)N)cc2)cc1 has an MIC of greater than 200 µg/mL (broth dilution; W3110).
With CC1(C)S[C@@H]2[C@H](NC(=O)[C@H](N)c3ccccc3)C(=O)N2[C@H]1C(=O)O the MIC was 0.3 µg/mL (broth dilution; ATCC25922; 16 h).
CCCCCCC#Cc1cncc(-c2nnc(SCc3ccc([N+](=O)[O-])o3)n2C2CC2)c1 has an MIC of no less than 20 µg/mL.
For O=C(CCCCCC[P+](c1ccccc1)(c1ccccc1)c1ccccc1)Nc1ccc(O)c(O)c1.[Br-], the MIC was greater than 32 µg/mL (broth dilution; ATCC25922; 18 h).
With Brc1ccc(NCc2ccc(Oc3ccccn3)cc2)cc1 the MIC was greater than 25 µg/mL.
For Cc1ccc2nc(-c3cccc(O)c3)[nH]c2c1, the MIC was 64 µg/mL (broth dilution; ATCC25922).
The MIC of N=C(N)c1ccc(OCCC(CCOc2ccc(C(=N)N)cc2)c2ccccc2)cc1 (stereo not drawn) is reported as 200 µg/mL (broth dilution; W3110).
With CC1=NN(CNC(=O)c2ccccc2)C(=O)C1=NNn1c(-c2ccccc2)nc2ccccc2c1=O the MIC was 51.9 µM (broth dilution; 24 h).
For CC(C)Oc1c(NC(=O)c2ccc(NC(=O)[C@H](CC(N)=O)NC(=O)c3ccc(NC(=O)c4ccc(C#N)c(Cl)c4)cc3)cc2)ccc(C(=O)Nc2ccc(C(=O)O)cc2)c1O, the MIC was less than 0.03 µg/mL (DSM1116).
With CCn1cc(C(=O)O)c(=O)c2cc(F)c(N3CCNCC3)cc21 the MIC was no more than 1 µg/mL (broth dilution; ATCC10536; 18 h).
For CCCCCCCCCC(=O)Oc1c(C)c(O)c(C(=O)/C=C/c2ccccc2)c(OC)c1C, the MIC was 5000 µg/mL (broth dilution; ATCC25922).
CC(C)Oc1c(NC(=O)c2ccc(NC(=O)[C@H](CC(N)=O)NC(=O)c3ccc(NC(=O)c4ccc5c(c4)COC5=O)cc3)cc2)ccc(C(=O)Nc2ccc(C(=O)O)cc2)c1O has an MIC of no more than 0.03 µg/mL (DSM1116).
O=C(O)c1cn(C2CC2)c2cc(N3CCNCC3)c(F)cc2c1=O gave an MIC of 1.6 µg/mL.
For CC1=NN(CNc2ccccc2[N+](=O)[O-])C(=O)C1=NNn1c(-c2ccccc2)nc2ccccc2c1=O, the MIC was 50.4 µM (broth dilution; 24 h).
For CCCCC(=O)N1C(=O)/C(=C(/C)O)C(=O)C1CC(C)C (stereo not drawn), the MIC was greater than 200 µg/mL (K12, K12).
With CN(C)[C@@H]1C(O)=C(C(N)=O)C(=O)[C@@]2(O)C(O)=C3C(=O)c4c(O)cccc4[C@@](C)(O)[C@H]3C[C@@H]12 the MIC was 4 µg/mL (ATCC25922).
With CCCCCCC#Cc1cncc(-c2nnc(SCc3ccc([N+](=O)[O-])cc3)n2C)c1 the MIC was no less than 20 µg/mL.
Fc1cccc(Cl)c1-c1nc2ccccc2[nH]1 has an MIC of 64 µg/mL (broth dilution; ATCC25922).
COc1c(C)c(OS(=O)(=O)c2ccc3ccccc3c2)c(C)c(O)c1C(=O)/C=C/c1ccccc1 has an MIC of 5000 µg/mL (broth dilution; ATCC25922).
With CCCc1nc(Cl)c2c(c1O)C(=O)C1=C(O)[C@]3(O)C(=O)C(C(N)=O)=C(O)[C@@H](N(C)C)[C@@H]3C[C@@H]1C2.Cl the MIC was 16 µg/mL (broth dilution; ATCC25922).
CCCCCCC/C=C/C(=O)N1C(=O)/C(=C(\O)c2ccncc2)C(=O)C1CC(C)C (stereo not drawn) gave an MIC of greater than 200 µg/mL (K12, K12).
COc1c(C)c(OCc2ccccc2)c(C)c(O)c1C(=O)/C=C/c1ccccc1 has an MIC of 5000 µg/mL (broth dilution; ATCC25922).
With COc1ccc(-c2nc3ccccc3[nH]2)cc1O the MIC was 256 µg/mL (broth dilution; ATCC25922).
COc1c(C(=O)Nc2ccc(C(=O)O)cc2)ccc2nc(-c3cc(NC(=O)C(CC(N)=O)NC(=O)c4ccc(NC(=O)c5ccc(C#N)cc5)cc4)cn3C)[nH]c12 (stereo not drawn) gave an MIC of greater than 64 µg/mL (DSM1116).
Cc1ccc(C)n1-c1ccc(C(=O)NNC=O)cc1 gave an MIC of 31.2 µg/mL (broth dilution; ATCC10536; 18 h).
N=C(N)c1cccc(OCc2cccc(COc3cccc(C(=N)N)c3)c2)c1 has an MIC of greater than 200 µg/mL (broth dilution; BW25113).
C/C(=C\c1ccc(O)cc1)C(=O)Nc1ccc(C(=O)N[C@@H](CC(N)=O)C(=O)Nc2ccc(C(=O)Nc3ccc(C(=O)Nc4ccc(C(=O)O)cc4)c(O)c3OC(C)C)cc2)cc1 has an MIC of 0.25 µg/mL (DSM1116).
